MC4R barr agon: agonists of human melanocortin 4 receptor (MC4R) beta-arrestin; P32245; U2OS MC4R beta-arrestin complementation, luminescence; percent of melanotan II response, DMSO zero; activation, % at 8.9 µM; hit rate 0.98% among 360,000; AID 540308;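 active = activation above a per-plate cutoff, the mean activation of sample wells on that plate plus 3 SD, cut at about 8% in these data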
MC4R antagonist: human MC4R antagonism in cAMP assay. P32245. MC4R-expressing cells, MTII-stimulated cAMP, LANCE TR-FRET. inhibition, % at 6.5 µM. hit rate 0.48% among 360,000. AID 540295;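 active = inhibition above its plate's cutoff, the mean of tested wells on that plate plus 3 SD, cut at about 29% in these data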;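 note: 0% = Melanotan II alone and 100% = Melanotan II plus saturating MCL0020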
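System: U2OS-MC4R stable cell line; Technique: Eu-cAMP/anti-cAMP TR-FRET, emission 671 nm; Repeats: single well per compound; Also added: Melanotan II; Dosing: one concentration, 6.5 µM nominal; Schedule: 30-min compound, 1-h challenge, 1-h detection, room temperature.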
m5-HT2A agonist: activates the mouse 5-HT2A serotonin receptor. P35363. CHO-K1 mHTR2A beta-arrestin complementation, luminescence; percent of 30 µM serotonin response. activation, % at 7.6 µM. hit rate 0.66% among 360,000;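 active = activation above a run cutoff, the mean activation of all tested compounds plus 3 SD, cut at about 14% in these data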;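 note: 0% = plate median of compound wells and 100% = 30 µM serotonin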
Target sequence (P35363 whole entry, looked up): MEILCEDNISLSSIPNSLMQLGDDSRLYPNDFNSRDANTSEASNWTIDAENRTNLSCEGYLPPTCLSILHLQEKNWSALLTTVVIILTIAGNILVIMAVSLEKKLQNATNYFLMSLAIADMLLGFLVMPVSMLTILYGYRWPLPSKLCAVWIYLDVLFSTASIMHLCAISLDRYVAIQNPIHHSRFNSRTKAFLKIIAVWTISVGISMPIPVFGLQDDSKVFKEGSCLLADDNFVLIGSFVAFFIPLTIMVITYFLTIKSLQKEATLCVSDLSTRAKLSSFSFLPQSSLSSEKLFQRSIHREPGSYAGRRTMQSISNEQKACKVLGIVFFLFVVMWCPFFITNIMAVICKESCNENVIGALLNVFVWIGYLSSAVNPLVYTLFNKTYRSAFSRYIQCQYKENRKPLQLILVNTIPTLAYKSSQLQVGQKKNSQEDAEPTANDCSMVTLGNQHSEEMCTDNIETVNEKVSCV
EBI2 block: blocks human EBI2 receptor beta-arrestin signaling; inhibition, % at 5 µM; AID 651636; EBI2 beta-arrestin recruitment, luminescence, 7a,25-OHC stimulated; hit rate 0.81% among 360,000; P32249; in the data active = inhibition above about 38%;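 note: enzyme fragment complementation signal reports receptor beta-arrestin coupling in cells; 0% = agonist plus DMSO wells and 100% = wells without agonist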
cAMP nonselect: U2OS forskolin cAMP inhibition counter-screen; parental U2OS, LANCE TR-FRET; AID 602193; shares compounds with MC4R antagonist; hit rate 26% among 1,600; inhibition, % at 6.5 µM;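 active = mean inhibition over triplicates above the low-control well mean plus 3 SD, set per campaign, cut at about 13% in these data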;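 note: signal is single emission at 671 nm which falls as cellular cAMP rises; 0% = forskolin-stimulated wells and 100% = buffer without forskolin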
MC4R cAMP antag: human MC4R cAMP antagonism confirmation; shares compounds with MC4R antagonist; MC4R-expressing cells, MTII-stimulated cAMP, TR-FRET; inhibition, % at 6.5 µM; hit rate 27% among 1,600; AID 602195; in the data active = inhibition above about 29%;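 note: 0% = agonist stimulated wells alone and 100% = agonist stimulated wells plus saturating reference antagonist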
The depositor's hits bear a star; · = no result given. Rows were chosen to be rich in hits. Some 2.8% of all compounds tested hit in one or more screens of this group.

SMILES | MC4R barr agon | MC4R antagonist | m5-HT2A agonist | EBI2 block | cAMP nonselect | MC4R cAMP antag
O=C(O)C12CC3CC(C1)CC(n1ncc(NCc4ccccc4)c(Cl)c1=O)(C3)C2 | 2 | 32* | -2 | -2 | -1 | -10
CCOC(=O)C1=CCC(c2ccc(N(CC)CC)cc2)N(S(=O)(=O)c2ccc(C)cc2)C1c1ccc([N+](=O)[O-])cc1 (stereo not given) | · | · | -4 | 8 | · | ·
CCOCCOC(=O)COc1ccc2c(=O)c(Oc3ccc(OC)cc3)coc2c1 | -1 | 29* | 5 | 3 | 24* | 28
N#CC(C#N)=C1C=CC=CN1/C(=C\c1ccco1)C(=O)c1ccc(-c2ccccc2)cc1 | -4 | 31* | 0 | 29 | 0 | 13
O=C(NC1(C(=O)O)CCCC1)c1ccccc1 | -1 | 17 | 0 | -5 | · | ·
COc1ccc(-c2nc3ccc(C)cn3c2Cc2cccc(Cl)c2)cc1OC | · | · | -4 | 32 | · | ·
CSc1nnc(NC(=O)c2nc(S(=O)(=O)Cc3cccc(C)c3)ncc2Cl)s1 | -3 | 59* | -8 | 25 | 29* | 48*
Cc1csc(NC(=O)c2ccc(Cl)nc2)n1 | 0 | 29* | 10 | -6 | 3 | -7
COC(=O)c1c(N2C(=O)[C@H]3[C@@H](C2=O)[C@]2(C(=O)Nc4c(C)cc(C)cc42)N2CCC[C@@H]32)sc(C)c1C | 1 | 18 | 1 | 1 | · | ·
CC(C)CC(=O)N1CCN(S(=O)(=O)c2ccc3ccccc3c2)CC1 | 1 | -3 | 8 | -14 | · | ·
Cc1cc(OC(=O)c2ccccc2Br)c([N+](=O)[O-])c(=O)[nH]1 | -1 | -3 | 1 | -3 | · | ·
CN(C)S(=O)(=O)c1ccc(N2CCCC2)c(C(=O)N2CCN(c3ccc([N+](=O)[O-])cc3)CC2)c1 | -2 | 34* | -4 | 9 | 2 | 7
COc1cc(/C=C2/C(=N)N3C=CSC3=NC2=O)ccc1OCCOc1ccc(NC(C)=O)cc1 | 1 | 7 | 1 | 3 | · | ·
COc1ccc(S(=O)(=O)N(C)c2nc3ccccc3n3c(CC(C)C)nnc23)cc1 | -2 | 7 | -3 | 8 | · | ·
O=C(CC[C@H]1O[C@@H](n2cnc3c(NC(=O)c4ccccc4)ncnc32)[C@H](O)[C@@H]1O)NCC1CCCCC1 | · | · | 1 | -3 | · | ·
O=C(NCc1cccnc1)C1CCN(S(=O)(=O)c2cccnc2)CC1 | 0 | 1 | -3 | -18 | · | ·
COc1cc(N/N=C(\C)c2ccc(N)cc2)nc(-c2ccccc2)n1 | -2 | 12 | 0 | 30 | · | ·
CC1CCCN(C(=O)COc2ccc(-c3ccccc3)cc2)C1 (stereo not given) | -2 | 7 | -7 | 9 | · | ·
Cc1ccccc1C(=O)Nc1ccccc1N1CCCCC1 | 8 | 35* | -5 | 13 | 1 | -2
O=C(/C=C/c1ccco1)OCc1nnc(-c2ccc(Cl)cc2)o1 | -2 | 32* | -5 | -4 | 1 | -8
Cc1ccc(N=C(NO)c2cnccc2C(F)(F)F)c(C)c1 | 1 | 30* | 3 | 4 | -1 | -10
Cc1ccc(C(=O)NCC(=O)OCC(=O)Nc2ccc(Cl)cc2C(F)(F)F)cc1C | 4 | 29* | 3 | 3 | 6 | 18
CCn1nc(C)cc1C(=O)N1CCCC(Nc2ccc(F)c(F)c2)C1 (stereo not given) | -1 | 4 | 0 | 2 | · | ·
CC(C)(C)NC(=O)C1CCN(C(=O)c2ccco2)CC1 | 4 | 3 | -11 | -1 | · | ·
COC(=O)c1c(NC(=O)C2COc3ccccc3O2)sc2c1CCN(C(=O)OC)C2 (stereo not given) | 1 | 31* | 3 | 11 | 2 | 26
SMILES | MC4R barr agon | MC4R antagonist | m5-HT2A agonist | EBI2 block | cAMP nonselect | MC4R cAMP antag
O=C(Cc1n[nH]c(=O)c2ccccc12)NC(c1ccccc1)c1ccccc1 | 1 | 13 | 1 | -2 | · | ·
CC(C)Cc1cc(C(=O)Nc2sc3c(c2C#N)CCCC3)no1 | -1 | 6 | 6 | -4 | · | ·
Cc1ccc(S(=O)(=O)Nc2nc(C)cc(NN)n2)cc1 | -1 | 29* | -1 | 2 | 4 | 9
CC1CCC2(CC1)NC(=O)N(CC(=O)NC(=O)Nc1ccc3c(c1)OCCO3)C2=O (stereo not given) | 3 | 29* | 13 | 23 | -3 | -12
COc1ccccc1-c1cc2nc(-c3ccccc3)cc(N3CCN(C(=O)c4ccco4)CC3)n2n1 | 2 | 29* | 3 | 9 | -1 | 11
O=C(CN1C(=O)C2CC=CCC2C1=O)NCc1cccs1 (stereo not given) | -1 | 31* | -3 | -5 | -3 | 1
Nc1nonc1C(=O)NCCNS(=O)(=O)c1ccc(Br)cc1 | 0 | -2 | 0 | 1 | · | ·
Cc1ccc(-c2cc3ccccc3nc2N2CCOCC2)cc1 | 2 | 34* | -1 | 7 | -1 | -3
CC(NC(=O)c1cc(S(=O)(=O)N2CCCC2)cn1C)c1ccccc1 (stereo not given) | 2 | 0 | 4 | -3 | · | ·
CC(C)c1ccc(N(CC(=O)NCCCN2CCOCC2)S(=O)(=O)c2ccccc2)cc1 | 2 | 9 | -1 | 0 | · | ·
COc1ccc(/C=C2\SC(=S)N(CCC(=O)Nc3ccc(C(=O)O)cc3)C2=O)cc1 | -2 | 4 | 4 | 7 | · | ·
COc1ccccc1-c1cc(C(=O)N2CCN(c3ccccc3OC)CC2)no1 | -1 | 3 | 2 | 18 | · | ·
CC1(C(=O)NS(=O)(=O)Cc2cccc(Cl)c2)CCN1C(=O)Cc1cccs1 (stereo not given) | 0 | 11 | 7 | -3 | · | ·
Cc1ccc(S(=O)(=O)/N=C2/C=C(Sc3ncn[nH]3)C(=O)c3ccccc32)cc1 | -1 | 48* | 20* | 0 | 27* | 35*
CSc1nnc(NC(=O)c2nc(S(=O)(=O)Cc3ccccc3F)ncc2Cl)s1 | -2 | 41* | 7 | 15 | 18* | 38*
O=C1Nc2ccccc2C(=O)N(c2ccc3c(c2)OCCO3)C1C(=O)NC1CC1 (stereo not given) | · | · | 1 | -9 | · | ·
CN(CC(=O)Nc1ccc(F)c(F)c1F)C(=O)CCN1C(=O)C2CC=CCC2C1=O (stereo not given) | -2 | -3 | 1 | -5 | · | ·
CCn1c(COc2ccc(Cl)cc2)nnc1SCC(=O)Nc1ccc2c(c1)OCCO2 | 0 | 14 | 1 | -1 | · | ·
Cc1ncn(-c2ccc(C(=O)Oc3ccccc3)cn2)n1 | -1 | 29* | -4 | -1 | 10 | 24
COc1cccc(C(C(=O)NC(C)(C)C)N(Cc2ccc(F)cc2)C(=O)CCC(=O)Nc2cc(C)on2)c1OC (stereo not given) | 0 | 30* | 1 | 2 | 2 | 6
COC(=O)C[C@H]1C[C@H]2c3cc(NC(=O)Nc4ccc(F)cc4)ccc3O[C@H]2[C@@H](CO)O1 | 0 | 1 | 4 | 2 | · | ·
